Screening data deposited in PubChem by several laboratories.
KLK7 zymogen act: proKLK7 zymogen activators, primary screen, biochemical, fluorescence intensity; activation, % at 7 µM; AID 652039, 2013; purified proKLK7, EDANS-DABCYL substrate fluorescence; 100% is mature enzyme control, 0% vehicle; 370,000 tested, 0.9% active;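 active = activation above the mean of all tested compounds plus 3 SD, computed per campaign excluding outliers beyond control limits, cut at about 13% in these data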
Tn7 DDE FP: inhibitors of Tn7 peptide binding to fibrin DD(E), primary screen, biochemical, fluorescence polarization, human fibrin, Tn7 probe; Fibrinogen beta chain (Homo sapiens), P02675; FP displacement of FITC-Tn7 peptide from fibrin DD(E); 0% = median of compound wells per plate; 370,000 tested, 0.13% active; inhibition, % at 8.3 µM; AID 720508, 2013;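 active = inhibition above the mean of compounds falling within the control limits plus 3 SD of them, cut at about 14% in these data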;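 note: 0% = plate median of compound wells and 100% = 10 µM Aha-Tn7 peptide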
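Assay system: Human fibrin DD(E) protein | Medium: Tris buffer with calcium and detergent, pH 7.8 | Reagent: 0.1 µM fluorescent Tn7 | Compound dosing: Single point at 8.3 µM | Times: 10 min preincubation, 3 h with tracer, room temperature | Detection: Fluorescence polarization of the labelled Tn7 tracer | Controls: Aha-Tn7 high control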
PLC-beta3 inh: human PLC-beta3 inhibitors, primary screen, biochemical, fluorescence. 1-phosphatidylinositol 4,5-bisphosphate phosphodiesterase beta-3 (Homo sapiens), Q01970. Purified PLC-beta3, fluorogenic substrate. inhibition, % at 12.2 µM. 370,000 tested, 0.18% active. AID 720704, 2013; in the data active = inhibition above about 11%;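 note: 0% = median of compound wells on plate and 100% = full blocker control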
PLCg1 inh: PLC-gamma1 enzyme inhibitors, primary screen, biochemical, fluorescence, purified enzyme; 1-phosphatidylinositol 4,5-bisphosphate phosphodiesterase gamma-1 (Homo sapiens), P19174; fluorogenic substrate; inhibition, % at 12.2 µM; 370,000 tested, 0.84% active; AID 720700, 2013; in the data active = inhibition above about 9.5%
CendR NRP1 mod: modulators of CendR peptide binding to NRP-1, primary screen, biochemical, fluorescence polarization, uHTS | Neuropilin-1 (Homo sapiens), O14786 | FAM-RPARPAR peptide binding to NRP-1 | inhibition, % at 25 µM | 360,000 tested, 0.85% active | AID 602438, 2012;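 active = inhibition or corrected inhibition above about 18%, plus a signal ratio from 0.5 to 1.5, limit read from the data, passing the limit was not always enough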
Target sequence (O14786 whole entry, looked up): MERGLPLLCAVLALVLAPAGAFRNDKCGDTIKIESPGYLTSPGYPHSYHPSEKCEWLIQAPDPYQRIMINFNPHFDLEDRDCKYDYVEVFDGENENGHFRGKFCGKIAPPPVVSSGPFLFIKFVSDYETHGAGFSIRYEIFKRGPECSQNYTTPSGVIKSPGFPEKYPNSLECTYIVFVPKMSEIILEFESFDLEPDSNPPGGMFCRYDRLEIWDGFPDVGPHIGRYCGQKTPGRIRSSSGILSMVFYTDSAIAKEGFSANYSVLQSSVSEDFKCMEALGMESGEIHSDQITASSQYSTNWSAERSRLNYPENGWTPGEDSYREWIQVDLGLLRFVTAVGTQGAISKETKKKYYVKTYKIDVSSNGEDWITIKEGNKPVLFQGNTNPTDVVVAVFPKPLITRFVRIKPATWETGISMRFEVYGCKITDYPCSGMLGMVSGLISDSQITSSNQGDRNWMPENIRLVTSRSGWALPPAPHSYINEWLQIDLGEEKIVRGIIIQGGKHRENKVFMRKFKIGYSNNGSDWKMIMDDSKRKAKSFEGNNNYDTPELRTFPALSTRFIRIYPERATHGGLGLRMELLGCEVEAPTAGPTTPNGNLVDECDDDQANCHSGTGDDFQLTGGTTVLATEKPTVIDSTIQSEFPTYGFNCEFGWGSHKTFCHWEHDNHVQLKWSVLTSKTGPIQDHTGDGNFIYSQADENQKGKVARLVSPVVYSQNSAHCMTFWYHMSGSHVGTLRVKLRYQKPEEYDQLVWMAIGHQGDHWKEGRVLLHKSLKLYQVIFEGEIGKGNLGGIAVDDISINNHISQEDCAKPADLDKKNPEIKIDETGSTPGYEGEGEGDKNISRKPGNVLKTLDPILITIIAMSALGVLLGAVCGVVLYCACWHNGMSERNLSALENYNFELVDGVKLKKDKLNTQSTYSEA
Tn6 DDE FP: inhibitors of Tn6 peptide binding to fibrin DD(E), primary screen, biochemical, fluorescence polarization, human fibrin, Tn6 probe; Fibrinogen beta chain (Homo sapiens), P02675; inhibition, % at 8.3 µM; AID 720509, 2013; Fibrin DD(E) TRITC-Tn6 fluorescence polarization displacement; 370,000 tested, 0.21% active;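 active = inhibition above a per-campaign cutoff: mean of compounds within control limits plus 3 SD, cut at about 15% in these data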;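 note: 0% = median of all compound wells on the plate and 100% = blocking peptide control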
Numbers without * were called inactive; nt = not tested or not shown. Hits are enriched below; roughly 3% of the tested compounds scored in any of these assays.

SMILES	KLK7 zymogen act	Tn7 DDE FP	PLC-beta3 inh	PLCg1 inh	CendR NRP1 mod	Tn6 DDE FP
COc1cc(/C=N/NC(=O)C(=O)NCC2CCCO2)ccc1O (stereo unspecified)	1	1	4	4	39*	7
Cc1ccnc(NC(=S)N2CC3CN(c4cccc(C(F)(F)F)c4)CC3C2)c1 (stereo unspecified)	nt	-5	1	1	nt	-4
CC(C)(C)N(NC(=O)NCCCl)C(=O)c1ccccc1Cl	1	3	4	4	nt	-1
O=C(CSc1nc(O)c(Cc2ccccc2)c(=O)n1-c1ccccc1)N1CCOCC1	-1	-8	0	0	26*	-3
O=C(O)CCNc1cc(N2CCN(C(=O)c3ccco3)CC2)c2noc3c2c1C(=O)c1ccccc1-3	0	-4	-9	-1	-115	46*
O=C(CCCn1cnc([N+](=O)[O-])n1)Nc1cccc(Cl)c1Cl	-1	-8	4	3	31*	1
CCOc1ccccc1NC(=O)Cn1cnc2c(cnn2-c2ccc(C)c(C)c2)c1=O	0	2	0	4	38*	2
OCCNc1nc(-c2ccccc2)c2cc(Cl)ccc2n1	2	6	-483	-368	6	4
COc1ccc(/C=C2\SC(=S)N(CC(=O)OCC(=O)Nc3ccc(C)cc3Cl)C2=O)cc1	-1	0	-13	-2	34*	-2
C=CCN(CC#CCN(C)C(=O)c1cccn1C(=O)OC(C)(C)C)Cc1ccc(OC)cc1OC	0	-5	1	1	nt	-3
CCOC(=O)[C@]12CCCC3=C1N(CCC3)C(=O)[C@@H](CC(=O)N1CCCCC1)C2	0	3	3	3	nt	5
Cc1cccc(C2=NNC(=O)C(c3ccc(Cl)cc3)C2)c1 (stereo unspecified)	0	6	-1	3	25*	-6
C=CCNc1nc(Nc2ccc([N+](=O)[O-])cc2)nc(OCC)n1	0	-1	2	4	0	-1
CN(c1ccc(OCC(=O)OCC(=O)Nc2ccc([N+](=O)[O-])cc2)cc1)S(=O)(=O)c1cccs1	0	1	-9	7	32*	-7
Nc1c(N2CCCC2)cc(Cl)c2nonc12	nt	nt	nt	nt	14	nt
CCCCCCCCN1C(=O)N2Cc3cc(OC)ccc3C2CS1(=O)=O (stereo unspecified)	0	-10	3	0	nt	2
COc1ccc(-n2nnc3c(SCC(=O)NCc4ccco4)ncnc32)cc1	1	1	-24	-18	36*	-8
COC(=O)C1CN(Cc2ccc(F)cc2)CCS(=O)(=O)N1Cc1cn(CCOC(C)=O)nn1 (stereo unspecified)	0	-1	4	0	nt	1
COC(=O)C(C(=O)OC)C1C=CCN(C(C)=O)C1 (stereo unspecified)	0	-2	0	29*	10	-2
Cc1cc(C(=O)O[C@@H]2CCC[C@]3(C(=O)N(Cc4ccccc4)c4ccccc43)[C@H]2NC(=O)CCc2ccccc2)no1	0	0	3	-1	nt	-6
O=C(CN1C(=O)c2ccccc2C1=O)NC1CCC(O)CC1 (stereo unspecified)	0	0	-7	7	25*	-5
CCNC(=O)CCc1nc(-c2ccc(C(C)C)cc2)no1	nt	7	1	0	nt	-8
O=C(C(=O)N1CCC(CNS(=O)(=O)c2ccc(OC(F)(F)F)cc2)CC1)c1cc2ccccc2o1	0	2	-4	-1	nt	-3
CCOC(=O)c1c(C)oc2c1c(C=NCCO)c(O)c1ccccc12	0	4	-45	-29	35*	-2
COc1ccc(CNC(=O)CCc2c[nH]c3ccccc23)cc1	0	5	-4	-2	27*	8
SMILES	KLK7 zymogen act	Tn7 DDE FP	PLC-beta3 inh	PLCg1 inh	CendR NRP1 mod	Tn6 DDE FP
CC(NC1=CC(=O)c2cccnc2C1=O)C(O)c1ccccc1 (stereo unspecified)	4	-9	-46	-27	36*	6
O=C(CCn1nnc(-c2cccs2)n1)NCc1cccs1	0	0	0	1	nt	7
Cn1nnnc1SCc1nnc(-c2ccccc2Br)o1	0	0	-3	-4	-2	6
CCCC1CCC2(CC1)CCC2OC(=O)Nc1ccc(C)cc1 (stereo unspecified)	nt	0	-3	-2	nt	5
O=C(O)c1cc(O)c2c(c1)[C@@H]([C@H]1c3cc(C(=O)O)cc(O)c3C(=O)c3c(O[C@@H]4O[C@H](CO)[C@@H](O)[C@H](O)[C@H]4O)cccc31)c1cccc(OC3O[C@H](CO)[C@@H](O)[C@H](O)[C@H]3O)c1C2=O (stereo partly specified)	0	7	12*	7	9	-5
O=C(NCCNC(=O)c1ccc(Br)o1)c1ccc(Br)o1	0	-5	2	5	8	4
COC(=O)[C@@]12CCCCC3=C1N(CCC3)C(=O)[C@H]2CC(=O)NCC1CCCCC1	0	6	2	2	nt	0
CC(CCC(C)C(C)(C)C)[C@@H]1CC[C@H]2C3C[C@H](OS(O)(=S)=S)[C@H]4C[C@H](OS(O)(=S)=S)[C@@H](OS(O)(=S)=S)C[C@]4(C)[C@H]3CC[C@]12C (stereo partly specified) (tested in a mixture with another compound)	nt	nt	nt	nt	36*	nt
CC(C)(C)OC(=O)N1CCN(C(=O)c2[nH]cnc2C(=O)NCc2ccccc2)CC1	0	-9	3	1	33*	-2
CS(=O)(=O)c1ccc(NC(=O)C2CCCN(C(=O)c3ccc(Cl)cc3)C2)cc1 (stereo unspecified)	0	-3	-8	0	3	7
Cc1cccc2nc(-c3ccccc3)nc(N3CCC(O)(c4ccc(Cl)cc4)CC3)c12	0	-1	3	0	31*	5
NNC(=O)c1cc2c(ccc3ccccc32)o1	3	3	-98	-82	-3	-7
Cc1ccccc1CN1CCCCC(NC(=O)c2ccc(N(C)C)cc2)C1=O (stereo unspecified)	0	4	1	1	nt	0
c1nnc(NC2=NCCCCC2)s1	0	-1	-2	-2	-14	4
CCCCc1ccc(S(=O)(=O)N2CCC3(CC2)OCCO3)cc1	-1	2	-10	4	33*	0
CCCOc1ccc(/C(O)=C2/C(=O)C(=O)N(CCCOC)C2c2cccnc2)cc1 (stereo unspecified)	0	4	-3	8	28*	-2
O=C(CCSc1nnc2ccccn12)Nc1ccc2c(c1)OCO2	1	-2	-7	-9	23*	4
O=C(CSc1nnc(C2CC2)n1-c1ccccc1)N1CCNC1=O	0	-4	-6	5	20*	-8
Cn1c(N)c(C(=O)COC(=O)/C=C/c2ccc(Cl)c(Cl)c2)c(=O)n(C)c1=O	0	-4	-1	0	25*	0
COc1ccc(CN(CCN2CCOCC2)C(=O)c2cc(F)ccc2C)cc1OC	0	8	0	0	nt	4
